An excerpt weighted towards active compounds, which were near 1.4% of everything screened.
UBC9 SUMO inh – blocks human SUMOylation mediated by UBC9. inhibition, % at 35 µM. 0.36% of 290,000 active. P63279. HTRF SUMOylation assay, SAE1/SAE2 + UBC9, in vitro. AID 2006; in the data active = inhibition above about 50%, passing the limit was not always enough
Target sequence (P63279 whole entry, looked up): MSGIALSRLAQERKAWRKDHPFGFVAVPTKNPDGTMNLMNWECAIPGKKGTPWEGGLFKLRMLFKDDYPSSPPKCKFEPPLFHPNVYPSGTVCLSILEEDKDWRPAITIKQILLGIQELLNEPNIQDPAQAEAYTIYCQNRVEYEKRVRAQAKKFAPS
CTSL1 counter – counter-screen for PFM18AAP inhibitors: inhibitors of F. hepatica cathepsin L1. recombinant F. hepatica cathepsin L1, Z-Leu-Arg-MCA fluorescence. inhibition, % at 5.96 µM. 0.49% of 300,000 active. AID 1906;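 active = inhibition above the mean of all tested compounds plus 3 SD, set per screening campaign, cut at about 17% in these data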
UCH37 DUB inh – human UCH37 deubiquitinating enzyme inhibition. 0.33% of 330,000 active. purified proteasome/UCH37, Ub-AMC cleavage fluorescence. AID 588478. inhibition, % (test concentration not listed). Q9Y5K5;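 active = mean inhibition over replicate wells above about 20%, limit read from the data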
Target sequence (Q9Y5K5 whole entry, looked up): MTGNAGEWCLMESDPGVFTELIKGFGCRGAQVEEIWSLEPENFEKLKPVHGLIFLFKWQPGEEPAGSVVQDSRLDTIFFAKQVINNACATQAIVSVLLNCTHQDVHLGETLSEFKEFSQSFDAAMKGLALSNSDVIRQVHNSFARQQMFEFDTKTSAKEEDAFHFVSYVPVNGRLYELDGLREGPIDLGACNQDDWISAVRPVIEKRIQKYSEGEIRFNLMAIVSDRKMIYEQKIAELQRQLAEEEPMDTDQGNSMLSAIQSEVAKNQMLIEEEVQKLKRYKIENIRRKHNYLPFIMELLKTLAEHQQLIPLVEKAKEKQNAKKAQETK
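assay system = human UCH37 enzyme supplied as purified proteasome complex | amount = proteasome at 0.15 nM in the dispensed enzyme solution | schedule = 30 min compound-proteasome preincubation then 25 min substrate reaction, room temperature | measured by = fluorescence, ex 355 nm, em 460 nm | benchmarks = no-proteasome wells (full inhibition) and compound-free wells (no inhibition)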
Neddyl block – blocks human cullin neddylation; P61081+Q13564; TR-FRET cullin neddylation, biochemical; inhibition, % at 25 µM; 0.58% of 360,000 active; in the data active = inhibition above about 36%
Neddyl inh conf – confirmation of human cullin neddylation inhibitors. shares compounds with Neddyl block. TR-FRET cullin neddylation biochemical assay. calls only at 25 µM. 13% of 1,800 active. AID 652217; in the data active = inhibition above about 40%;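 note: neddylation substrate is the cullin 1 ring ligase complex with SKP2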
Each line names hits and unclear results; the compound was inactive in the other large screens (follow-up assays come after a bar, where shown).

COc1cc(C=NNC(=O)COc2ccccc2C)ccc1OC(=O)c1cccs1	none (no result: UBC9 SUMO inh, CTSL1 counter, Neddyl block)
c1csc(-c2nc3nc4ccccc4nc3n2Cc2ccc3c(c2)OCO3)c1	Neddyl block 37.3 | Neddyl inh conf inactive
O=c1cc(-c2ccccc2)c2ccc(O)c(CN3CCCCC3)c2o1	Neddyl block 50.3 | Neddyl inh conf inactive
O=C(O)Cc1sc(NN=Cc2ccncc2)nc1-c1ccccc1	none (no result: UBC9 SUMO inh, CTSL1 counter, Neddyl block)
C[C@H](O)C(=O)C1=Nc2c(nc(N)[nH]c2=O)NC1	Neddyl block 55 (no result: UBC9 SUMO inh) | Neddyl inh conf inactive
COc1ccc(NS(=O)(=O)c2cccc(C(=O)NN=Cc3ccc4c(c3)OCCO4)c2)cc1	none (no result: UBC9 SUMO inh, CTSL1 counter, Neddyl block)
CC(=NNC(=O)C1CCCN1C(=O)c1ccc([N+](=O)[O-])cc1)c1ccc(Br)cc1 (stereo not given)	none (no result: UBC9 SUMO inh, CTSL1 counter, Neddyl block)
CC(C)OCCCn1c(NN)nc2ccccc2c1=O	none
COc1cc(C=NNc2nc(Nc3ccccc3)nc(N3CCOCC3)n2)ccc1OC(=O)c1ccco1	none (no result: UBC9 SUMO inh, CTSL1 counter, Neddyl block)
Cc1ccsc1C(=O)NN=C/C=C/c1ccccc1[N+](=O)[O-]	none (no result: UBC9 SUMO inh, CTSL1 counter, Neddyl block)
CCOC(=O)c1c(-c2ccco2)csc1NC(=O)COC(=O)c1cnccn1	CTSL1 counter 40 (no result: UBC9 SUMO inh)
COc1ccc(N2CCN(C(=O)COCC(=O)O)CC2)cc1	none
CCc1cc(C(c2ccc(OC)c(OC)c2)N2CCOCC2)c(NC(=O)c2ccccc2)s1 (stereo not given)	Neddyl block 53 | Neddyl inh conf inactive
O=C(Nc1ccc2nc(-c3cccnc3)[nH]c2c1)C12CC3CC(CC(C3)C1)C2	none (not shown: Neddyl block)
Cc1ccc(-c2[nH]c3ccccc3c2SCCN)cc1	Neddyl block 46.3 | Neddyl inh conf inactive
CCOc1cc(C=NNC(=O)c2cc3c(ccc4ccccc43)o2)ccc1O	none (no result: UBC9 SUMO inh, CTSL1 counter, Neddyl block)
OC(CN1c2ccccc2Sc2ccccc21)Cn1nnc2ccccc21 (stereo not given)	CTSL1 counter 17
CCN(CC)c1ccc(C(=O)N/N=C/c2ccc(OC)cc2OC)cc1	Neddyl block 42 (no result: UCH37 DUB inh) | Neddyl inh conf inactive
FC(F)(F)c1ccc(Cl)c(NC(=S)NN=Cc2ccccc2C(F)(F)F)c1	none (no result: UBC9 SUMO inh, CTSL1 counter, Neddyl block)
COc1ccc(-c2nnc(N3CCCCC3)c3ccccc23)cc1	none
Cc1ccc2nc(-c3ccc4c(c3)OCCO4)cc(C(=O)O)c2c1	Neddyl block 38
CC(=NNC(=O)CNC(=O)/C=C/c1ccco1)c1ccc(Cl)cc1	none (no result: UBC9 SUMO inh, CTSL1 counter, Neddyl block)
Cc1nc(N2CCN(C(=O)c3ccco3)CC2)c(C#N)c2c1CCCC2	Neddyl block 48 | Neddyl inh conf inactive
COc1ccc(CC(=O)N2CCN(c3ccc(C4=NNC(=O)CC4C)cc3)CC2)cc1 (stereo not given)	Neddyl block 46
Cc1cc[n+](-c2[nH]c(=O)sc2C=NNC([S-])=Nc2ccccc2)cc1	UCH37 DUB inh 23 (no result: UBC9 SUMO inh, CTSL1 counter, Neddyl block)
CCOC(=O)C1=C(C)NC(C)=C(C(=O)OC)C1c1cccc(Cl)c1Cl (stereo not given)	none (not shown: Neddyl block)
Cc1cc(C)n(-c2ccc3nnc(C)n3n2)n1	Neddyl block 36 | Neddyl inh conf inactive
CCC(=O)c1cccc2c1N=CC1=C(CC(C)(C)CC1=O)N2	Neddyl block 42
COc1ccc(CCNC(=O)CC2Nc3cc(C)c(C)cc3NC2=O)cc1OC (stereo not given)	Neddyl block 40 | Neddyl inh conf inactive
COC(=O)C/C=C/[C@@H](C)[C@@H](C=NOC[C@H]1O[C@H](c2ccccc2)C=C[C@@H]1Oc1ccc(OC)cc1)OC	none (no result: UBC9 SUMO inh, CTSL1 counter, Neddyl block)
O=C(Nc1cccc(F)c1)c1cccnc1NCCc1ccccc1	Neddyl block 44 | Neddyl inh conf inactive
Cc1ccc2c(c1)-c1cc(C)nn1C(c1ccc3c(c1)OCO3)N2 (stereo not given)	none (not shown: Neddyl block)
c1ccc(N2CCN(c3nc(NCc4ccco4)c4ccccc4n3)CC2)cc1	none
Cn1c(Cn2nnc3ccccc32)nnc1SCC(=O)N1c2ccccc2CCc2ccccc21	none
C=C(C)C1CC=C(C)C(=NNC(=O)CNc2ccc(OCC)cc2)C1 (stereo not given)	none (no result: UBC9 SUMO inh, CTSL1 counter, Neddyl block)
Cc1ccc(NS(=O)(=O)c2cccc(C(=O)N/N=C/c3ccc4c(c3)OCCO4)c2)c(C)c1	Neddyl block 49.0 (no result: UCH37 DUB inh) | Neddyl inh conf inactive
Cc1cc(C)n(Cc2ccc(C(=O)NCc3ccco3)o2)n1	none
Cc1ccc(C)c(S(=O)(=O)C(C#N)c2nc3ccccc3nc2N2CCCC2)c1 (stereo not given)	none
Cc1ccc(C)c(S(=O)(=O)C(C#N)c2nc3ccccc3nc2N2CC(C)OC(C)C2)c1 (stereo not given)	Neddyl block 43 | Neddyl inh conf inactive
CCN(CC)CCN(C(=O)c1cc2c(ccc3ccccc32)oc1=O)c1nc2cc3c(cc2s1)OCCO3	Neddyl block 56.4 | Neddyl inh conf inactive

High-throughput results (PubChem)
